Data published in ChEMBL document CHEMBL4765360, “Design, synthesis and biological evaluation of novel potent STAT3 inhibitors based on BBI608 for cancer therapy” (Eur J Med Chem, 2020).
pIC50: −log10 of the molar value. The source made the active and inactive calls. The rule behind the calls is not given here.

Tests used:
MDA-MB-231 [1] = test: Antiproliferative activity against human MDA-MB-231 cells overexpressing STAT3 assessed as reduction in cell growth incubated for 48 hrs by CCK-8 assay; format: functional, cell-based; conditions: MDA-MB-231, 48 h
Summary of the method: (§1)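 Cells seeded at 5000-7000/well and allowed to settle for 8 h at 37 °C, 5% CO2. Graded compound concentrations were then added in triplicate (DMSO <0.1%) for 48 h. Medium was replaced with 10% CCK-8 for 4 h (MDA-MB-231, MDA-MB-468) or 1 h (HepG2), and A450 was read. IC50 is mean ± SD of at least three independent experiments. HepG2 was grown in high-glucose DMEM with 10% FBS.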

MDA-MB-468 = test: Antiproliferative activity against human MDA-MB-468 cells overexpressing STAT3 assessed as reduction in cell growth incubated for 48 hrs by CCK-8 assay; format: functional, cell-based; conditions: MDA-MB-468, 48 h; summary of the method: as §1
[2] = target: T1, Signal transducer and activator of transcription 3 (Homo sapiens, UniProt P40763); test: Inhibition of STAT3 in human MDA-MB-231 cells assessed as reduction in c-myc expression incubated for 24 hrs by Western blot analysis; format: cell-based; conditions: dose 0.75-3 µM
T1 sequence (P40763 whole entry): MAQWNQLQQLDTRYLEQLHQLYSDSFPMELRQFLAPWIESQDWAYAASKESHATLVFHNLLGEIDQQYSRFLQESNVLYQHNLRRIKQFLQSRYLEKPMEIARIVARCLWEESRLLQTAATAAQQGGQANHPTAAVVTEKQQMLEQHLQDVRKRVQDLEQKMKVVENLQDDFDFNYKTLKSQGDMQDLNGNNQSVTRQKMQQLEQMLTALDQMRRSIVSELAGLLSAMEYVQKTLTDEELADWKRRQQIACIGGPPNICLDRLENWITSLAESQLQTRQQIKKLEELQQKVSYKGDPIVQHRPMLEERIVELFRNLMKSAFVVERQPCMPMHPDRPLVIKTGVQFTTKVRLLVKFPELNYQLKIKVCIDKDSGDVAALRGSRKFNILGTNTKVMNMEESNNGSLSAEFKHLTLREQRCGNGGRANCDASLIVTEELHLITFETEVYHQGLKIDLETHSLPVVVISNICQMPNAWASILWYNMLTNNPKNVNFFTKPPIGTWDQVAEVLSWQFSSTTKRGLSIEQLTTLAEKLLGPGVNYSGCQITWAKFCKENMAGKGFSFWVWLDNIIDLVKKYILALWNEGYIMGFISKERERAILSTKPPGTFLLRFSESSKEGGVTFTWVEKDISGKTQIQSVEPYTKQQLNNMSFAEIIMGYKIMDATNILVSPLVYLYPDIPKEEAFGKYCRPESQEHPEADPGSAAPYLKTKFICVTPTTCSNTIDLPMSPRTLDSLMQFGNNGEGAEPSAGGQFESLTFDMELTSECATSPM
Summary of the method: (§2)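 MDA-MB-231 cells treated with a range of concentrations for 24 h. RIPA lysates with PMSF, 40 µg protein/lane, on 10% SDS-PAGE, then PVDF. Blocked in 5% milk/TBST for 2 h. Primary antibodies to STAT3, p-STAT3(Y705), STAT1, p-STAT1(Y701), c-Myc and Cyclin D1 overnight at 4 °C; GAPDH as loading control. HRP secondary for 1 h; ECL detection.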

[3] = target: T1, Signal transducer and activator of transcription 3; test: Inhibition of STAT3 in human MDA-MB-231 cells assessed as reduction in Cyclin D1 expression incubated for 24 hrs by Western blot analysis; format: cell-based; conditions: dose 0.75-3 µM; summary of the method: as §2
MDA-MB-231 [4] = test: Effect on STAT1 expression in human MDA-MB-231 cells at 0.75 to 3 uM incubated for 24 hrs by Western blot analysis; format: functional, cell-based; conditions: dose 0.75-3 µM; summary of the method: as §2
[5] = target: T1, Signal transducer and activator of transcription 3; test: Inhibition of STAT3 in human MDA-MB-231 cells assessed as reduction in STAT3 Y705 phosphorylation in cytoplasm at 3 uM incubated for 24 hrs by immunofluorescence staining based fluorescence microscopy; format: subcellular
Summary of the method: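 MDA-MB-231 cells at 1×10^4 per dish, adhered overnight, then exposed to 3.0 µM for 24 h. Fixed in 4% paraformaldehyde and permeabilized with 0.5% Triton X-100. Blocked in 5% BSA for 1 h. Anti-p-STAT3 primary overnight at 4 °C, then Alexa Fluor 546 anti-rabbit for 1 h at RT. Hoechst nuclear stain; imaged by fluorescence microscopy.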

MDA-MB-231 [6] = test: Induction of apoptosis in human MDA-MB-231 cells assessed as late apoptotic cells at 1 uM incubated for 24 hrs by annexin V-FITC and PI staining based flow cytometry analysis (reference value: 3.72 %); format: functional
MDA-MB-231 [7] = test: Induction of apoptosis in human MDA-MB-231 cells assessed as viable cells at 4 uM incubated for 24 hrs by annexin V-FITC and PI staining based flow cytometry analysis (reference value: 93.37 %); format: functional; conditions: read-out: Activity
MDA-MB-231 [8] = test: Induction of apoptosis in human MDA-MB-231 cells assessed as early apoptotic cells at 4 uM incubated for 24 hrs by annexin V-FITC and PI staining based flow cytometry analysis (reference value: 2.69 %); format: functional
MDA-MB-231 [9] = test: Induction of apoptosis in human MDA-MB-231 cells assessed as late apoptotic cells at 4 uM incubated for 24 hrs by annexin V-FITC and PI staining based flow cytometry analysis (reference value: 3.72 %); format: functional
MDA-MB-231 [10] = test: Induction of apoptosis in human MDA-MB-231 cells assessed as necrotic cells at 4 uM incubated for 24 hrs by annexin V-FITC and PI staining based flow cytometry analysis (reference value: 0.23 %); format: functional
MDA-MB-231 [11] = test: Induction of cell cycle arrest in human MDA-MB-231 cells assessed as increase in S phase accumulation incubated for 24 hrs by PI staining based flow cytometry analysis; format: functional; conditions: dose 1-4 µM
MDA-MB-231 [12] = test: Induction of cell cycle arrest in human MDA-MB-231 cells assessed as S phase accumulation at 1 uM incubated for 24 hrs by PI staining based flow cytometry analysis (reference value: 26.21 %); format: functional
MDA-MB-231 [13] = test: Induction of cell cycle arrest in human MDA-MB-231 cells assessed as G2/M phase accumulation at 1 uM incubated for 24 hrs by PI staining based flow cytometry analysis (reference value: 15.80 %); format: functional
MDA-MB-231 [14] = test: Induction of cell cycle arrest in human MDA-MB-231 cells assessed as G0/G1 phase accumulation at 2 uM incubated for 24 hrs by PI staining based flow cytometry analysis (reference value: 57.99 %); format: functional
MDA-MB-231 [15] = test: Induction of cell cycle arrest in human MDA-MB-231 cells assessed as S phase accumulation at 2 uM incubated for 24 hrs by PI staining based flow cytometry analysis (reference value: 26.21 %); format: functional
MDA-MB-231 [16] = test: Induction of cell cycle arrest in human MDA-MB-231 cells assessed as G2/M phase accumulation at 2 uM incubated for 24 hrs by PI staining based flow cytometry analysis (reference value: 15.80 %); format: functional
MDA-MB-231 [17] = test: Induction of cell cycle arrest in human MDA-MB-231 cells assessed as G0/G1 phase accumulation at 4 uM incubated for 24 hrs by PI staining based flow cytometry analysis (reference value: 57.99 %); format: functional
MDA-MB-231 [18] = test: Antitumor activity against human MDA-MB-231 cells xenografted in BALB/c mouse assessed as reduction in tumor growth at 10 mg/kg, ip administered once daily for 21 days and measured on day 21 relative to control; format: functional; conditions: MDA-MB-231, ip, 504 h, time 21 day, read-out: TGI
Summary of the method: (§3)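 Female BALB/c nude mice, 5 weeks old (16–18 g), were given 5×10^6 MDA-MB-231 cells subcutaneously. At ~50 mm³, mice were randomized to three groups (n=6): vehicle, 5 or 10 mg/kg i.p. daily for 21 days. Tumor volume (length×width²/2) was measured every 3 days and body weight recorded. Tumors were excised and weighed at the end. TGI derived versus control; mean ± SEM.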

MDA-MB-231 [19] = test: Antitumor activity against human MDA-MB-231 cells xenografted in BALB/c mouse assessed reduction in tumor weight at 10 mg/kg, ip administered once daily for 21 days and measured on day 21 relative to control; format: functional; design: scale not given: the % may be the effect or the level left; conditions: dose 10 mg/kg/day; time 21 day; summary of the method: as §3
[20] = Toxicity in BALB/c mouse xenografted with human MDA-MB-231 cells assessed as effect on body weight loss at 5 to 10 mg/kg, ip administered once daily for 21 days and measured for 21 days; format: organism-based; conditions: in vivo, 504 h, dose 5-10 mg/kg/day, time 21 day; summary of the method: as §3
MDA-MB-231 [21] = test: Antitumor activity against human MDA-MB-231 cells xenografted in BALB/c mouse assessed as reduction in tumor growth at 5 mg/kg, ip administered once daily for 21 days and measured on day 21 relative to control; format: functional; conditions: MDA-MB-231, ip, 504 h, time 21 day, read-out: TGI; summary of the method: as §3

pIC50 (MDA-MB-231 [1]): 6.17
pIC50 (MDA-MB-468): 6.11
inhibition [2]: Dose-dependent effect
inhibition [3]: Dose-dependent effect
inhibition [5]: Active
Structure (SMILES): COc1ccc(NC2=CC(=O)c3cc(C(C)=O)oc3C2=O)cc1
Activity (MDA-MB-231 [4]): inactive
Activity (MDA-MB-231 [6]): 6.51%
viability at 4 µM (MDA-MB-231 [7]): 67%
Activity (MDA-MB-231 [8]): 10.25%
Activity (MDA-MB-231 [9]): 22.03%
Activity (MDA-MB-231 [10]): 0.77%
Activity (MDA-MB-231 [11]): Dose-dependent effect
Activity (MDA-MB-231 [12]): 34.31%
Activity (MDA-MB-231 [13]): 16.27%
Activity (MDA-MB-231 [14]): 40.49%
Activity (MDA-MB-231 [15]): 46.21%
Activity (MDA-MB-231 [16]): 13.3%
Activity (MDA-MB-231 [17]): 35.39%
inhibition in vivo at 10 mg/kg/day (MDA-MB-231 [18]): 54.6%
Activity (MDA-MB-231 [19]): 45.19%
Activity [20]: Non-Toxic
inhibition in vivo at 5 mg/kg/day (MDA-MB-231 [21]): 8.42%
